EBNA-1 inhibitor: blocks EBNA-1 binding to DNA; EBNA-1 DNA binding, fluorescence polarization; inhibition, % at 14.8 µM; 300,000 compounds, 0.34% hits; in the data active = inhibition above about 28%
HCV NS3 hel inh: HCV NS3 helicase inhibition; NS3 helicase DNA unwinding, Cy5 molecular beacon fluorescence; 290,000 compounds, 0.56% hits; inhibition, % at 10.9 µM;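 active = inhibition above the mean of all tested compounds plus 3 SD, set per campaign, cut at about 35% in these data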;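 note: 0% = DMSO wells and 100% = thioflavine S control wells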
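System: NS3 helicase fragment of HCV / Schedule: 1 h at 25 °C / Control set: DMSO alone as 0% and 110 µM thioflavine S as 100% / Reagent: Cy5/quencher beacon DNA duplex and ATP to start / Technique: Cy5 fluorescence / Replication: singlicate / Evaluation: % inhibition of end-to-start signal ratio versus controls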
EBV gp42 inh: inhibitors of Epstein-Barr virus glycoprotein 42; Q1HVG2; Fluorescence polarization binding assay, mP read-out; inhibition, % (tested at 21.74 µM); 220,000 compounds, 0.42% hits; in the data active = inhibition above about 50%
Target sequence (Q1HVG2 whole entry, looked up): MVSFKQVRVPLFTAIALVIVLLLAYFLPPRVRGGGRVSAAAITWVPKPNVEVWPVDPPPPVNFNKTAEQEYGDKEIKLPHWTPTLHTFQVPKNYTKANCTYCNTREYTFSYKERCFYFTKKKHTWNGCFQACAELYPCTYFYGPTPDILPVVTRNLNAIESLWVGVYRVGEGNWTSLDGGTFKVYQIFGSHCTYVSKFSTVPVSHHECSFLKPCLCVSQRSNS
HCV core dimer: HCV core protein dimerization inhibition. TR-FRET GST/Flag-core106 dimerization, 1536-well. 300,000 compounds, 0.33% hits. inhibition, % at 5 µM;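 active = inhibition above the mean of all tested compounds plus 3 SD, set per screening campaign, cut at about 45% in these data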
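Material: Tagged HCV core106 pair (GST and Flag) | Amount: GST-core106 13.5 nM, Flag-core106 17 nM | Medium: KF-containing HEPES buffer, pH 7.45, DTT, CHAPS, BSA | Reagent: Eu donor and XL665 acceptor anti-tag antibodies | Schedule: 4 h at 22.5 °C | Technique: Time-resolved FRET, ex 340 nm, em 617 and 671 nm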
ZTA counter: ZTA (EBV) inhibition in EBNA-1 counter-screen. inhibition, % at 11 µM. P03206. ZTA-DNA binding, fluorescence polarization. 320,000 compounds, 0.15% hits. AID 2234; in the data active = inhibition above about 33%
Target sequence (P03206 whole entry, looked up): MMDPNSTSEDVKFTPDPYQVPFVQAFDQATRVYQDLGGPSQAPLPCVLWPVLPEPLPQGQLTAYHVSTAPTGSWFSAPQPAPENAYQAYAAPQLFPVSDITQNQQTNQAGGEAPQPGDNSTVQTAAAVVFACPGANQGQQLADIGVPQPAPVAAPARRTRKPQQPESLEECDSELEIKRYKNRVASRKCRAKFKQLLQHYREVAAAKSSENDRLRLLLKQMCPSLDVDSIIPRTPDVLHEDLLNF
MEX-5 binding: C. elegans MEX-5 TCR-2 RNA binding activity | activity score (negative = inhibition of binding), % at 10 µM | AID 1832 | MEX-5/FITC-TCR2 RNA binding, fluorescence polarization; stronger effect = lower value | 300,000 compounds, 0.38% hits;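 active = inhibition past about -25% in most replicates, and total fluorescence under double the plate's negative control median, limit read from the data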;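 note: 0% = DMSO and -100% = 5 µM competing unlabeled TCR2 RNA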
An asterisk follows results filed as active. An excerpt weighted towards active compounds, which were near 1.7% of everything screened.

`COC(=O)c1ccccc1NC(=O)CN1CCC(n2nnc3cc(C(F)(F)F)ccc32)CC1` gave EBNA-1 inhibitor -2, HCV NS3 hel inh -1, EBV gp42 inh -6, HCV core dimer 5, ZTA counter 4 and MEX-5 binding 2.
Cc1cc(NC(=O)c2ccc(N3CCCC3)c([N+](=O)[O-])c2)no1 was read as EBNA-1 inhibitor -8, HCV NS3 hel inh 12, EBV gp42 inh -4, HCV core dimer 49*, ZTA counter -8 and MEX-5 binding 2.
Screening Cc1ccccc1CCNC(=O)Cn1ccc2cc(S(=O)(=O)N3CCCC3)ccc21 returned EBNA-1 inhibitor 9, HCV NS3 hel inh -9, HCV core dimer 1, ZTA counter -14 and MEX-5 binding 2.
Cc1nc(S/C(=C/c2ccc(OCc3ccc(C(=O)O)cc3)cc2)C(=O)O)n[nH]1 was read as EBNA-1 inhibitor -9, HCV NS3 hel inh 11, EBV gp42 inh 1, HCV core dimer -1, ZTA counter -5 and MEX-5 binding -69*.
`COC(=O)CNC(=O)CNC(=O)c1nn(-c2ccc(OC)c(Cl)c2)c(=O)c2ccccc12` gave EBNA-1 inhibitor -11, HCV NS3 hel inh 4, EBV gp42 inh -11, HCV core dimer 0, ZTA counter -2 and MEX-5 binding -4.
For O=c1[nH][nH]c2cc(=O)n(-c3cccc(C(F)(F)F)c3)nc12 the results were EBNA-1 inhibitor -1, HCV NS3 hel inh 13, EBV gp42 inh 0, HCV core dimer 5, ZTA counter -7 and MEX-5 binding -46*.
Screening Cc1cc(O)c(Sc2ncn[nH]2)cc1NS(=O)(=O)c1ccc(Cl)cc1 returned ZTA counter -12.
CN(CC(=O)Nc1ccc(Cl)c(C(F)(F)F)c1)C(=O)c1cccc(N2C(=O)CCC2=O)c1 was read as ZTA counter -13.
For CCOC(=O)Cc1csc(-n2sc3ccccc3c2=O)n1 the results were EBNA-1 inhibitor -4, HCV NS3 hel inh 18, EBV gp42 inh -50, HCV core dimer 59*, ZTA counter -6 and MEX-5 binding -2.
Screening COc1ccc(N2CCN(S(C)(=O)=O)CC2)cc1 returned EBNA-1 inhibitor 3, HCV NS3 hel inh 25, EBV gp42 inh -15, HCV core dimer -4, ZTA counter -6 and MEX-5 binding -1.
`CCn1c(CSc2nc3ccccc3[nH]2)nc2cc(C(=O)O)ccc21` gave EBNA-1 inhibitor 19, HCV NS3 hel inh 3, EBV gp42 inh 19, HCV core dimer 1 and ZTA counter 29.
`Cc1ccc(S(=O)(=O)Nc2ccccc2F)cc1C(=O)NNC(=O)c1ccccc1O` gave EBNA-1 inhibitor -6, HCV core dimer -4, ZTA counter 3 and MEX-5 binding -37*.
For O=C(Nc1ccccc1Cl)c1cc(=O)c2ccccc2o1 the results were EBNA-1 inhibitor 1, HCV NS3 hel inh 9, HCV core dimer -2, ZTA counter 9 and MEX-5 binding -1.
For COc1cccc(NC(=O)CN(C)C(=O)c2cc(-c3cccc(Br)c3)nc3ccccc23)c1 the results were EBNA-1 inhibitor -6, HCV core dimer 3, ZTA counter -6 and MEX-5 binding 2.
COc1ccc(-c2onc3ccc(Br)cc23)cc1 was read as EBNA-1 inhibitor 0, HCV NS3 hel inh 8, EBV gp42 inh 127*, HCV core dimer 2, ZTA counter -6 and MEX-5 binding -13.
`O=C(N/N=C/c1ccc(O)c(O)c1)N/N=C/c1ccc(O)c(O)c1` gave HCV NS3 hel inh 25 and MEX-5 binding -39*.
For CCCCn1c(N)c(N(CC(C)C)C(=O)CCCc2nc3ccccc3s2)c(=O)[nH]c1=O the results were EBNA-1 inhibitor 4, HCV core dimer -1, ZTA counter -5 and MEX-5 binding 0.
For CC(C)(C)c1cc[n+](-c2[nH]c(=O)sc2/C=N/NC([S-])=Nc2ccccc2)cc1 the results were EBNA-1 inhibitor 0, HCV NS3 hel inh 5, EBV gp42 inh 117*, HCV core dimer -5, ZTA counter -14 and MEX-5 binding inconclusive.
`O=c1oc2ccccc2cc1-c1nc(-c2cccs2)cs1` gave EBNA-1 inhibitor 4, HCV NS3 hel inh 5, EBV gp42 inh 113*, HCV core dimer 3, ZTA counter 10 and MEX-5 binding inconclusive.
Screening COc1ccccc1OC(=O)c1cc2ccccc2oc1=O returned EBNA-1 inhibitor 6, HCV NS3 hel inh -1, HCV core dimer -3, ZTA counter 10 and MEX-5 binding -1.
Screening CN(C)c1ccc(/C=c2/sc3n(c2=O)NC2(c4ccccc4)N(C)C(=O)N(C)C2(c2ccccc2)N=3)cc1 (stereo unspecified) returned EBNA-1 inhibitor 1, HCV NS3 hel inh 15, EBV gp42 inh 50*, HCV core dimer -11, ZTA counter -20 and MEX-5 binding 1.
`CC(C)=CCc1c(O)cc2oc3c(CC=C(C)C)c(O)c(O)c(CC=C(C)C)c3c(=O)c2c1O` gave EBNA-1 inhibitor -4, EBV gp42 inh -15, HCV core dimer 58*, ZTA counter -14 and MEX-5 binding -1.
`COc1ccc(/C(O)=C2/C(=O)C(=O)N(CCN3CCNCC3)C2c2cccc([N+](=O)[O-])c2)cc1` (stereo unspecified) gave EBNA-1 inhibitor -8, HCV NS3 hel inh -1, HCV core dimer 8, ZTA counter 2 and MEX-5 binding 2.
O=[N+]([O-])c1ccc(-c2c[nH]c(=S)[nH]2)cc1 was read as EBNA-1 inhibitor 1, HCV NS3 hel inh 19, EBV gp42 inh 2, HCV core dimer 53*, ZTA counter 5 and MEX-5 binding -3.
For CCOc1cc(/C=C2\SC(=S)N(C(C(=O)O)c3ccccc3)C2=O)ccc1O (stereo unspecified) the results were EBNA-1 inhibitor -8, HCV NS3 hel inh 32, EBV gp42 inh -43, HCV core dimer 0, ZTA counter -2 and MEX-5 binding 45.
C=CC(C)N1C(=O)S/C(=C\c2ccc(N3CCOCC3)cc2C)C1=O (stereo unspecified) was read as EBNA-1 inhibitor 1, HCV NS3 hel inh 4, EBV gp42 inh -33, HCV core dimer -13, ZTA counter -29 and MEX-5 binding -1.
Cc1ccc(NC(=O)C2CCN(S(=O)(=O)c3ccc4c(c3)NC(=O)C(C)S4)CC2)c(Cl)c1 (stereo unspecified) was read as EBNA-1 inhibitor 1, HCV NS3 hel inh -15, HCV core dimer 23, ZTA counter 4 and MEX-5 binding 16.
For COC(=O)c1ccc(CSc2ncnc3c2sc2nc(N4CCOCC4)c4c(c23)CCCC4)o1 the results were EBNA-1 inhibitor 7, HCV NS3 hel inh 8, HCV core dimer 66*, ZTA counter 1 and MEX-5 binding 4.
